Experimental data taken from ChEMBL document CHEMBL1155635, “New cytotoxic sesquiterpenes from the gorgonian Isis hippuris” (2000).
Converted amounts (≈) assume the structure as drawn.

Tests used:
Assay type in all cases: functional
P388 = experiment: Cytotoxicity against mouse P388 cells by MTT method; details: for EC50: Mus musculus, P388, read-out: ED50 (the source's name)
In short: (§1)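 Modified MTT colorimetric assay. P-388 cells were a gift from an outside laboratory; A549 and HT-29 came from ATCC. Cells were treated at eight concentrations of pure compound, 50 to 5 × 10-6 µg/mL. Growth was expressed as percent of control incubations, run in triplicate. ED50 is the dose inhibiting cell growth by 50%.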

A549 = experiment: Cytotoxicity against human A549 cells by MTT method; details: read-out: ED50 (the source's name); in short: as §1
HT-29 = experiment: Cytotoxicity against human HT29 cells by MTT method; details: for EC50: Homo sapiens, HT-29, read-out: ED50 (the source's name); in short: as §1

Structure (SMILES) | EC50 (P388) | EC50 (A549) | ED50 (HT-29) | ED50 (P388) | EC50 (HT-29)
C=C1[C@@H](OC(C)=O)C[C@H]2[C@@H]3CC[C@H](C)[C@]12CC3(C)C [SUBEROSENOL A ACETATE] | 0.0076 µg/mL | 0.08 µg/mL | 3.6 ×10⁻⁴ ug/ml | – | –
C[C@H]1CC[C@H]2[C@@H]3CC(=O)[C@H](C)[C@@]13CC2(C)C [SUBEROSANONE] | – | 0.036 µg/mL (≈ 0.163 µM) | <5 ×10⁻⁶ ug/ml | <5 ×10⁻⁶ ug/ml | –
C=C1[C@H](O)C[C@H]2[C@@H]3CC[C@H](C)[C@]12CC3(C)C [SUBEROSENOL B] | 3.4 µg/mL (≈ 15.4 µM) | 0.2 µg/mL (≈ 0.908 µM) | – | – | 2.1 µg/mL (≈ 9.53 µM)
C=C1[C@@H](O)C[C@H]2[C@@H]3CC[C@H](C)[C@]12CC3(C)C [SUBEROSENOL A] | – | 0.0051 µg/mL (≈ 0.0231 µM) | <5 ×10⁻⁶ ug/ml | <5 ×10⁻⁶ ug/ml | –
C=C1[C@H](OC(C)=O)C[C@H]2[C@@H]3CC[C@H](C)[C@]12CC3(C)C [SUBEROSENOL B ACETATE] | 0.074 µg/mL | 0.36 µg/mL | – | – | 0.005 µg/mL
C[C@@H]1CC(=O)[C@@]23[C@@H](C)C(C(=O)O)=C[C@]2(C)CC[C@@H]13 [SUBERGORGIC ACID] | 13.3 µg/mL (≈ 53.6 µM) | > 50 µg/mL | – | – | > 50 µg/mL
